“And” between values parts separate entries of the source, which are not always exact repeats. Equal values may be shown once.
System: U2OS
Test: Multiplex assay against U2OS
Assay type: toxicity, cell-based
Details: human
Outline: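 Imaging took place on a CQ1 microscope at 37°C and 5% CO2 once compound had been added to live cells stained at seeding with Hoechst33342, BioTracker Green Microtubule Cytoskeleton Dye, MitoTracker Red and Annexin V Alexa Fluor 680. CellPathfinder machine-learning gating classed cells as Hoechst high-intensity objects or normal cells, classed normal cells as having healthy, pyknosed or fragmented nuclei, and classed pyknosed cells as mitotic or apoptotic. Tubulin, mitochondrial-mass and membrane-permeability phenotypes are per cents of the healthy-nucleus cells.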

[1] = 12 h, 1 µM, compound concentration 1 uM
[2] = 12 h, 10 µM, compound concentration 10 uM
[3] = 24 h, 1 µM, compound concentration 1 uM
[4] = 24 h, 10 µM, compound concentration 10 uM
[5] = 48 h, 1 µM, compound concentration 1 uM
[6] = 48 h, 10 µM, compound concentration 10 uM

CN1CCN(c2ccc(Nc3c4ccccc4nc4ccccc34)cc2)CC1.Cl.Cl.O
Population Apoptotic (%) [1]: 100% and 87% | Population Fragmented Nuclei (%) [1]: 25% and 23% | Population Healthy Nuclei (%) [1]: 65% and 69% | Population Hoechst High Intensity Objects (%) [1]: 0% | Population Membrane Permeable-Phenotype (%) [1]: 19% and 14% | Population Mitochondria Different-Phenotype (%) [1]: 7% and 13% | Population Mitotic Cells (%) [1]: 0% and 12% | Population Normal (%) [1]: 99% and 100% | Population Pyknosed Nuclei (%) [1]: 8% and 7% | Population Tubulin-Different-Phenotype (%) [1]: 17% and 13% | Total Cell Count [1]: 193 and 107 | Population Apoptotic (%) [2]: 93% and 100% | Population Fragmented Nuclei (%) [2]: 54% and 62% | Population Healthy Nuclei (%) [2]: 38% and 31% | Population Hoechst High Intensity Objects (%) [2]: 0% and 2% | Population Membrane Permeable-Phenotype (%) [2]: 65% and 70% | Population Mitochondria Different-Phenotype (%) [2]: 95% and 100% | Population Mitotic Cells (%) [2]: 6% and 0% | Population Normal (%) [2]: 99% and 97% | Population Pyknosed Nuclei (%) [2]: 7% and 6% | Population Tubulin-Different-Phenotype (%) [2]: 82% and 85% | Total Cell Count [2]: 213 and 132 | Population Apoptotic (%) [3]: 92% and 100% | Population Fragmented Nuclei (%) [3]: 28% and 29% | Population Healthy Nuclei (%) [3]: 64% and 60% | Population Hoechst High Intensity Objects (%) [3]: 1% and 4% | Population Membrane Permeable-Phenotype (%) [3]: 10% and 5% | Population Mitochondria Different-Phenotype (%) [3]: 6% and 12% | Population Mitotic Cells (%) [3]: 7% and 0% | Population Normal (%) [3]: 98% and 95% | Population Pyknosed Nuclei (%) [3]: 6% and 10% | Population Tubulin-Different-Phenotype (%) [3]: 7% and 6% | Total Cell Count [3]: 200 and 124 | Population Apoptotic (%) [4]: 100% and 90% | Population Fragmented Nuclei (%) [4]: 46% and 69% | Population Healthy Nuclei (%) [4]: 42% and 23% | Population Hoechst High Intensity Objects (%) [4]: 4% and 10% | Population Membrane Permeable-Phenotype (%) [4]: 85% and 96% | Population Mitochondria Different-Phenotype (%) [4]: 96% and 100% | Population Mitotic Cells (%) [4]: 0% and 10% | Population Normal (%) [4]: 95% and 89% | Population Pyknosed Nuclei (%) [4]: 11% and 7% | Population Tubulin-Different-Phenotype (%) [4]: 90% and 100% | Total Cell Count [4]: 205 and 148 | Population Apoptotic (%) [5]: 87% and 100% | Population Fragmented Nuclei (%) [5]: 36% and 40% | Population Healthy Nuclei (%) [5]: 52% and 47% | Population Hoechst High Intensity Objects (%) [5]: 4% and 5% | Population Mitochondria Different-Phenotype (%) [5]: 4% and 7% | Population Mitotic Cells (%) [5]: 12% and 0% | Population Normal (%) [5]: 95% and 94% | Population Pyknosed Nuclei (%) [5]: 10% and 12% | Population Tubulin-Different-Phenotype (%) [5]: 3% and 9% | Total Cell Count [5]: 231 and 147 | Population Apoptotic (%) [6]: 96% and 100% | Population Fragmented Nuclei (%) [6]: 53% and 76% | Population Healthy Nuclei (%) [6]: 30% and 19% | Population Hoechst High Intensity Objects (%) [6]: 18% and 15% | Population Membrane Permeable-Phenotype (%) [6]: 91% and 100% | Population Mitochondria Different-Phenotype (%) [6]: 90% and 96% | Population Mitotic Cells (%) [6]: 3% and 0% | Population Normal (%) [6]: 81% and 84% | Population Tubulin-Different-Phenotype (%) [6]: 93% and 100% | Total Cell Count [6]: 243 and 173

Cl.O=S(=O)(c1cccc2c(I)cccc12)N1CCCNCC1
Population Apoptotic (%) [1]: 56.67% and 27.27% | Population Fragmented Nuclei (%) [1]: 2.94% and 4.55% | Population Healthy Nuclei (%) [1]: 89.04% and 87.12% | Population Hoechst High Intensity Objects (%) [1]: 0% | Population Membrane Permeable-Phenotype (%) [1]: 1.5% and 1.74% | Population Mitochondria Different-Phenotype (%) [1]: 0.3% and 6.09% | Population Mitotic Cells (%) [1]: 43.33% and 72.73% | Population Normal (%) [1]: 100% | Population Pyknosed Nuclei (%) [1]: 8.02% and 8.33% | Population Tubulin-Different-Phenotype (%) [1]: 1.2% and 0% | Total Cell Count [1]: 374 and 132 | Population Apoptotic (%) [2]: 35.59% and 25% | Population Fragmented Nuclei (%) [2]: 1.04% and 0.7% | Population Healthy Nuclei (%) [2]: 86.75% and 74.13% | Population Hoechst High Intensity Objects (%) [2]: 0% | Population Membrane Permeable-Phenotype (%) [2]: 1.67% and 4.72% | Population Mitotic Cells (%) [2]: 64.41% and 75% | Population Normal (%) [2]: 100% | Population Pyknosed Nuclei (%) [2]: 12.22% and 25.17% | Population Tubulin-Different-Phenotype (%) [2]: 5.73% and 1.89% | Population Apoptotic (%) [3]: 47.27% and 30.77% | Population Fragmented Nuclei (%) [3]: 1.85% and 3.49% | Population Healthy Nuclei (%) [3]: 86.83% and 88.95% | Population Hoechst High Intensity Objects (%) [3]: 0% and 0.58% | Population Membrane Permeable-Phenotype (%) [3]: 1.42% and 0.65% | Population Mitochondria Different-Phenotype (%) [3]: 0% and 4.58% | Population Mitotic Cells (%) [3]: 52.73% and 69.23% | Population Normal (%) [3]: 100% and 99.42% | Population Pyknosed Nuclei (%) [3]: 11.32% and 7.56% | Population Tubulin-Different-Phenotype (%) [3]: 0.47% and 1.96% | Total Cell Count [3]: 486 and 173 | Population Apoptotic (%) [4]: 46.38% and 25% | Population Fragmented Nuclei (%) [4]: 1.31% and 1.69% | Population Healthy Nuclei (%) [4]: 87.4% and 73.6% | Population Hoechst High Intensity Objects (%) [4]: 0% | Population Membrane Permeable-Phenotype (%) [4]: 0.94% and 3.82% | Population Mitotic Cells (%) [4]: 53.62% and 75% | Population Normal (%) [4]: 100% | Population Pyknosed Nuclei (%) [4]: 11.29% and 24.72% | Population Tubulin-Different-Phenotype (%) [4]: 1.87% and 3.05% | Population Apoptotic (%) [5]: 40% and 50% | Population Fragmented Nuclei (%) [5]: 1.92% and 2.4% | Population Healthy Nuclei (%) [5]: 89.6% and 90.07% | Population Hoechst High Intensity Objects (%) [5]: 0% | Population Membrane Permeable-Phenotype (%) [5]: 0.88% and 3.42% | Population Mitochondria Different-Phenotype (%) [5]: 0% and 2.66% | Population Mitotic Cells (%) [5]: 60% and 50% | Population Normal (%) [5]: 100% | Population Pyknosed Nuclei (%) [5]: 8.47% and 7.53% | Population Tubulin-Different-Phenotype (%) [5]: 0.88% and 2.28% | Population Apoptotic (%) [6]: 44.03% and 45.31% | Population Fragmented Nuclei (%) [6]: 1.9% and 3.72% | Population Healthy Nuclei (%) [6]: 82.95% and 72.49% | Population Hoechst High Intensity Objects (%) [6]: 0.1% and 0% | Population Membrane Permeable-Phenotype (%) [6]: 1.26% and 4.62% | Population Mitochondria Different-Phenotype (%) [6]: 0.46% and 7.18% | Population Mitotic Cells (%) [6]: 55.97% and 54.69% | Population Normal (%) [6]: 99.9% and 100% | Population Pyknosed Nuclei (%) [6]: 15.14% and 23.79% | Population Tubulin-Different-Phenotype (%) [6]: 3.21% and 4.62%

Reference: ChEMBL document CHEMBL5724801, “EUbOPEN Chemogenomics Library - Multiplex” (2024)
